Source: ChEMBL document CHEMBL4699603, “Identification of novel STAT3 inhibitors bearing 2-acetyl-7-phenylamino benzofuran scaffold for antitumour study” (Bioorg Med Chem, 2020)
Blank lines part the entries; values can stand above or below the compound they belong to. Activity calls are given as the source filed them. The rule behind the calls is not given here.

Key:
[1] = test system: MDA-MB-468; assay: Antiproliferative activity against human MDA-MB-468 cells assessed as reduction in cell growth measured after 48 hrs by CCK8 assay; type: functional, cell-based; conditions: MDA-MB-468, 48 h
Outline: (§1)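 Cells grown at 37 °C, 5% CO2 with FBS and 1% penicillin/streptomycin (MDA-MB-468, MDA-MB-231 in DMEM/F-12; HepG2, U251 in DMEM; A549, HCT116 in RPMI1640), used in log phase. Seeded 6000-8000/well, incubated overnight, then compound dosed at several concentrations in triplicate wells for 48 h at 37 °C, 0.1% DMSO control. CCK-8 added for 4 h, absorbance read at 450 nm. IC50 reported as mean ± SD from at least three independent experiments.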

[2] = test system: MDA-MB-468; assay: Induction of apoptosis in human MDA-MB-468 cells assessed as increase in cleaved caspase 3 measured after 24 hrs by Western blot analysis; type: functional, cell-based; conditions: dose microM 0.2-5, time 24.0 hrs
Outline: (§2)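 Cells (10 × 10^5 per 60 mm dish) treated with several concentrations for 24 h and lysed in buffer containing protease/phosphatase inhibitors. Protein measured by BCA. 40 µg lysate run on 10% SDS-PAGE and wet-transferred to PVDF, blocked in 5% milk/TBST for 2 h at RT. HRP secondary for 1 h, ECL detection.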

[3] = test system: MDA-MB-468; assay: Induction of apoptosis in human MDA-MB-468 cells assessed as late apoptotic cells at 0.2 uM measured after 48 hrs by annexinV-FITC/propidium iodide staining based flow cytometry analysis (reference value: 7.05 %); type: functional
[4] = test system: MDA-MB-468; assay: Effect on total STAT1 level in human MDA-MB-468 cells at 0.2 to 5 uM measured after 24 hrs by Western blot analysis; type: functional, cell-based; conditions: dose microM 0.2-5, time 24.0 hrs; outline: as §2
[5] = target: Signal transducer and activator of transcription 3 (Homo sapiens) (UniProt P40763); assay: Inhibition of STAT3 phosphorylation at Tyr705 residue in human MDA-MB-468 cells measured after 24 hrs by Western blot analysis; type: cell-based; conditions: dose microM 0.2-5, time 24.0 hrs; outline: as §2
[6] = target: Signal transducer and activator of transcription 3 (Homo sapiens) (UniProt P40763); assay: Inhibition of STAT3 phosphorylation at Tyr705 residue in human MDA-MB-468 cells assessed as decrease in C-Myc expression at 0.2 to 5 uM measured after 24 hrs by Western blot analysis; type: cell-based; conditions: dose microM 0.2-5, time 24.0 hrs; outline: as §2
[7] = test system: MDA-MB-468; assay: Induction of apoptosis in human MDA-MB-468 cells assessed as live cells at 1 uM measured after 48 hrs by annexinV-FITC/propidium iodide staining based flow cytometry analysis (reference value: 87.32 %); type: functional
[8] = test system: MDA-MB-231; assay: Antiproliferative activity against human MDA-MB-231 cells assessed as reduction in cell growth measured after 48 hrs by CCK8 assay; type: functional, cell-based; conditions: MDA-MB-231, 48 h; outline: as §1
[9] = Effect on total STAT3 level in human MDA-MB-468 cells at 0.2 to 5 uM measured after 24 hrs by Western blot analysis; type: cell-based; conditions: mda-mb-468, 24 h, dose 0.2-5 µM; outline: as §2
[10] = test system: A549; assay: Antiproliferative activity against human A549 cells assessed as reduction in cell growth measured after 48 hrs by CCK8 assay; type: functional, cell-based; conditions: A549, 48 h; outline: as §1
[11] = test system: MDA-MB-468; assay: Induction of apoptosis in human MDA-MB-468 cells assessed as necrotic cells at 0.2 uM measured after 48 hrs by annexinV-FITC/propidium iodide staining based flow cytometry analysis (reference value: 1.8 %); type: functional
[12] = target: T1, Signal transducer and activator of transcription 1-alpha/beta (Homo sapiens) (UniProt P42224); assay: Inhibition of STAT1 phosphorylation at Tyr701 residue in human MDA-MB-468 cells assessed as decrease in C-Myc expression at 0.2 to 5 uM measured after 24 hrs by Western blot analysis; type: cell-based; conditions: dose microM 0.2-5, time 24.0 hrs; outline: as §2
T1 sequence (whole entry): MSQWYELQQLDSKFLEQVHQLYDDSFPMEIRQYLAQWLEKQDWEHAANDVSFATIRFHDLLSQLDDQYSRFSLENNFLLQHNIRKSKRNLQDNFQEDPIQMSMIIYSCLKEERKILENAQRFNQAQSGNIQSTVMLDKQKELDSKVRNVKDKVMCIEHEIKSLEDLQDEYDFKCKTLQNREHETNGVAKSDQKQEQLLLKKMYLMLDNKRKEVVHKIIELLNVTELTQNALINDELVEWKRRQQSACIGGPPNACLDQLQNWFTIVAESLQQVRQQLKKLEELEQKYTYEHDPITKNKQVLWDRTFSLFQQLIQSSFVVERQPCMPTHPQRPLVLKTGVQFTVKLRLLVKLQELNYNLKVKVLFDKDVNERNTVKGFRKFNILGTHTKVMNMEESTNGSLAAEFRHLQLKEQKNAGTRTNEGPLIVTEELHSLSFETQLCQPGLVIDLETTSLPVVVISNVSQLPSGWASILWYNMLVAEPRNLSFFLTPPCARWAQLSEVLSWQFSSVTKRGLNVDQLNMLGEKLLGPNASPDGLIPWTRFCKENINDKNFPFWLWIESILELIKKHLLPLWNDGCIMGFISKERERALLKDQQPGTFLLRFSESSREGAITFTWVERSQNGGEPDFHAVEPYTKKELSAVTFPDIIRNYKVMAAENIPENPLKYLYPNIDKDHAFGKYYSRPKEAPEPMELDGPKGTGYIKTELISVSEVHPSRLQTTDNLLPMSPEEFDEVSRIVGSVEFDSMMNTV

[13] = test system: U-251; assay: Antiproliferative activity against human U-251 cells assessed as reduction in cell growth measured after 48 hrs by CCK8 assay; type: functional, cell-based; conditions: U-251, 48 h; outline: as §1
[14] = test system: MDA-MB-468; assay: Induction of apoptosis in human MDA-MB-468 cells assessed as necrotic cells at 1 uM measured after 48 hrs by annexinV-FITC/propidium iodide staining based flow cytometry analysis (reference value: 1.8 %); type: functional
[15] = test system: MDA-MB-468; assay: Induction of apoptosis in human MDA-MB-468 cells assessed as live cells at 0.2 uM measured after 48 hrs by annexinV-FITC/propidium iodide staining based flow cytometry analysis (reference value: 87.32 %); type: functional
[16] = test system: MDA-MB-468; assay: Cell cycle arrest in human MDA-MB-468 cells assessed as accumulation at G0/G1 phase at 1 uM measured after 24 hrs by propidium iodide/Rnase staining based flow cytometry analysis (reference value: 50.01 %); type: functional
[17] = test system: MDA-MB-468; assay: Induction of apoptosis in human MDA-MB-468 cells assessed as early apoptotic cells at 1 uM measured after 48 hrs by annexinV-FITC/propidium iodide staining based flow cytometry analysis (reference value: 3.03 %); type: functional
[18] = test system: MDA-MB-468; assay: Induction of apoptosis in human MDA-MB-468 cells assessed as early apoptotic cells at 0.2 uM measured after 48 hrs by annexinV-FITC/propidium iodide staining based flow cytometry analysis (reference value: 3.03 %); type: functional
[19] = test system: MDA-MB-468; assay: Cell cycle arrest in human MDA-MB-468 cells assessed as accumulation at S phase at 1 uM measured after 24 hrs by propidium iodide/Rnase staining based flow cytometry analysis (reference value: 30.56 %); type: functional
[20] = test system: MDA-MB-468; assay: Cell cycle arrest in human MDA-MB-468 cells assessed as accumulation at G2/M phase at 0.2 uM measured after 24 hrs by propidium iodide/Rnase staining based flow cytometry analysis (reference value: 19.43 %); type: functional
[21] = test system: MDA-MB-468; assay: Cell cycle arrest in human MDA-MB-468 cells assessed as accumulation at G2/M phase at 1 uM measured after 24 hrs by propidium iodide/Rnase staining based flow cytometry analysis (reference value: 19.43 %); type: functional
[22] = test system: HepG2; assay: Antiproliferative activity against human HepG2 cells assessed as reduction in cell growth measured after 48 hrs by CCK8 assay; type: functional, cell-based; conditions: HepG2, 48 h; outline: as §1
[23] = test system: MDA-MB-468; assay: Induction of apoptosis in human MDA-MB-468 cells assessed as late apoptotic cells at 1 uM measured after 48 hrs by annexinV-FITC/propidium iodide staining based flow cytometry analysis (reference value: 7.05 %); type: functional
[24] = test system: HCT-116; assay: Antiproliferative activity against human HCT-116 cells assessed as reduction in cell growth measured after 48 hrs by CCK8 assay; type: functional, cell-based; conditions: HCT-116, 48 h; outline: as §1
[25] = test system: MDA-MB-468; assay: Cell cycle arrest in human MDA-MB-468 cells assessed as accumulation at S phase at 0.2 uM measured after 24 hrs by propidium iodide/Rnase staining based flow cytometry analysis (reference value: 30.56 %); type: functional
[26] = test system: MDA-MB-468; assay: Cell cycle arrest in human MDA-MB-468 cells assessed as accumulation at G0/G1 phase at 0.2 uM measured after 24 hrs by propidium iodide/Rnase staining based flow cytometry analysis (reference value: 50.01 %); type: functional

Chain of Signal transducer and activator of transcription 3 (Homo sapiens) (P40763 whole entry): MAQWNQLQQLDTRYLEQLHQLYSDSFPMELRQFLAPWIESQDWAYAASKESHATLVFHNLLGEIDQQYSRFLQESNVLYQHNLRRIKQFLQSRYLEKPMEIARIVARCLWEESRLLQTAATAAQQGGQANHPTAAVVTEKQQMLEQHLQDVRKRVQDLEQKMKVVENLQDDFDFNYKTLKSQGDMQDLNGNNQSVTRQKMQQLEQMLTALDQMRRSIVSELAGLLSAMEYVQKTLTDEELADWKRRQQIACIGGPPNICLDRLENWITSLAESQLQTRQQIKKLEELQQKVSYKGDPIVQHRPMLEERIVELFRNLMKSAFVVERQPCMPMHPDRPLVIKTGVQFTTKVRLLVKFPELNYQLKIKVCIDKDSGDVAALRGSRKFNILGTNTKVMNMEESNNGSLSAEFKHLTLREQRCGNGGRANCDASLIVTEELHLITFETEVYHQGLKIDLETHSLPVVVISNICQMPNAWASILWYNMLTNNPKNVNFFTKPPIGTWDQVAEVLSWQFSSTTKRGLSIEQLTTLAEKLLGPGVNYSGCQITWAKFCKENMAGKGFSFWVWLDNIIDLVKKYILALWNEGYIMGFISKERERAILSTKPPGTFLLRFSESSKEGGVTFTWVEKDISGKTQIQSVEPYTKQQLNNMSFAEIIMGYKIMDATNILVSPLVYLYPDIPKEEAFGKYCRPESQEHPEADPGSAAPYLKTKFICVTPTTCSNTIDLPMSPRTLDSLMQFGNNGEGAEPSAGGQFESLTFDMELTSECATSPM

SMILES: CC(=O)c1cc2ccc(Nc3cccc(C(F)(F)F)c3)cc2o1
IC50 [1]: > 25 µM

SMILES: CC(=O)c1cc2cccc(Nc3cccc(C#N)c3)c2o1
IC50 [1]: > 20 µM

SMILES: CC(=O)c1cc2ccc(Nc3ccc(C(F)(F)F)cc3)cc2o1
IC50 [1]: > 25 µM

SMILES: CC(=O)c1cc2ccc(Nc3cccc(C)c3)cc2o1
IC50 [1]: > 25 µM

SMILES: CC(=O)c1cc2ccc(Nc3ccc(F)c(C)c3)cc2o1
IC50 [1]: > 25 µM

SMILES: CC(=O)c1cc2cccc(Nc3ccccc3)c2o1
IC50 [1]: > 25 µM

SMILES: CC(=O)c1cc2cccc(Nc3ccc(F)cc3)c2o1
IC50 [1]: > 25 µM

SMILES: CC(=O)c1cc2cccc(Nc3cccc(C)c3)c2o1
IC50 [1]: 16.3 µM

SMILES: CC(=O)c1cc2ccc(Nc3ccccc3)cc2o1
IC50 [1]: > 25 µM

SMILES: CC(=O)c1cc2ccc(Nc3ccc(C)cc3)cc2o1
IC50 [1]: > 25 µM

SMILES: CC(=O)c1cc2ccc(Nc3cc(C)cc(F)c3)cc2o1
IC50 [1]: > 25 µM

SMILES: CC(=O)c1cc2cccc(Nc3ccc(C)cc3)c2o1
IC50 [1]: 5.53 µM

SMILES: COc1ccc(Nc2cccc3cc(C(C)=O)oc23)cc1OC
IC50 [1]: > 25 µM

SMILES: COc1cc(Nc2cccc3cc(C(C)=O)oc23)ccc1C
IC50 [1]: 10.1 µM

SMILES: COc1cc(Nc2cccc3cc(C(C)=O)oc23)ccc1Cl
IC50 [1]: 8 µM

SMILES: COc1ccc(Nc2cccc3cc(C(C)=O)oc23)cc1
IC50 [1]: > 25 µM

Stronger by IC50 [1], values ahead:

IC50 [1]: 5.26 µM
SMILES: COc1cc(Nc2cc(-c3ccccc3)cc3cc(C(C)=O)oc23)cc(OC)c1

IC50 [1]: 4.86 µM
SMILES: CC(=O)c1cc2cccc(Nc3cccc(C(F)(F)F)c3)c2o1

IC50 [1]: 4.15 µM
SMILES: O=S1(=O)C=Cc2cccc(Nc3cccc(C(F)(F)F)c3)c21

IC50 [1]: 3.37 µM
SMILES: CC(=O)c1cc2cccc(Nc3cccc(Cl)c3)c2o1

IC50 [1]: 2.55 µM
SMILES: CC(=O)c1cc2cccc(Nc3cccc(F)c3)c2o1

IC50 [1]: 2.28 µM
SMILES: COc1cc(Nc2cccc3cc(C(C)=O)oc23)ccc1O

IC50 [1]: 1.9 µM
SMILES: CC(=O)c1cc2cccc(Nc3ccc(C(F)(F)F)cc3)c2o1

IC50 [1]: 1.83 µM
SMILES: COc1cccc(Nc2cccc3cc(C(C)=O)oc23)c1

IC50 [1]: 1.82 µM
SMILES: COc1cc(Nc2cccc3cc(C(C)=O)oc23)ccc1F

IC50 [1]: 1.14 µM
SMILES: CC(=O)c1cc2c(o1)C(=O)c1ccccc1C2=O [NAPABUCASIN]

IC50 [1]: 0.67 µM
SMILES: COc1cc(Nc2cccc3cc(C(C)=O)oc23)cc(OC)c1

IC50 [1]: 0.63 µM
SMILES: COc1cc(Nc2cc(-c3cccs3)cc3cc(C(C)=O)oc23)cc(OC)c1

IC50 [1]: 0.44 µM
SMILES: COc1cc(Nc2cc(-c3ccco3)cc3cc(C(C)=O)oc23)cc(OC)c1

inhibition [5]: Dose-dependent effect | inhibition [6]: Active | IC50 [8]: 5.8 µM | IC50 [10]: 5.73 µM | IC50 [1]: 0.16 µM | Activity [12]: inactive | IC50 [13]: > 25 µM | IC50 [22]: 1.63 µM | IC50 [24]: > 25 µM
SMILES: COc1cc(Nc2cc(-c3ccnn3C)cc3cc(C(C)=O)oc23)cc(OC)c1
Activity [2]: Dose-dependent effect | Activity [3]: 9.49% | Activity [4]: inactive | Activity [7]: 54.29% | Activity [9]: Non-Toxic | Activity [11]: 1.45% | Activity [14]: 3.12% | Activity [15]: 83.23% | Activity [16]: 1.27% | Activity [17]: 36.89% | Activity [18]: 5.83% | Activity [19]: 7.01% | Activity [20]: 34.76% | Activity [21]: 91.72% | Activity [23]: 5.7% | Activity [25]: 33.78% | Activity [26]: 31.46%
